Assay results: ChEMBL document CHEMBL4229502, “Asperidines A-C, pyrrolidine and piperidine derivatives from the soil-derived fungus Aspergillus sclerotiorum PSU-RSPG178” (Bioorg Med Chem, 2018)
The source made the active and inactive calls. The rule behind the calls is not given here.

Columns and labels:
[1] = biological target: Cystic fibrosis transmembrane conductance regulator (Homo sapiens, UniProt P13569); assay: Inhibition of CFTR-mediated forskolin-induced chloride secretion in human T84 cells after 15 mins by short-circuit current analysis; assay type: cell-based
Outline: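 T84 monolayers grown on 1 cm² porous inserts (500,000 cells/insert) until TEER > 1000 Ω·cm², then mounted in Ussing chambers. Symmetrical Krebs solution (pH 7.3, 10 mM glucose) was gassed with 95% O2/5% CO2 at 37 °C. Chloride secretion was stimulated with 20 µM forskolin, then compound added apically at varied concentrations. Short-circuit current recorded; IC50 from Hill equation.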

Caco-2 [2] = assay: Antioxidant activity in human Caco2 cells assessed as decrease in H2O2-induced reactive oxygen species level after 24 hrs by DCFH-DA dye-based fluorescence assay; assay type: functional, cell-based
Outline: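 Caco-2 cells (ATCC, passages 2–22, DMEM/F-12 with 10% FBS) were treated 24 h at 12.5–100 µM. They were loaded with 10 µM DCFH-DA for 1 h at 37 °C in the dark, then exposed to 0.5 mM H2O2 for 30 min and washed twice. Fluorescence was read at ex 495/em 527 nm. Means ± S.E.M., n = 3, vs H2O2-exposed control cells.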

Vero = assay: Cytotoxicity against African green monkey Vero cells by GFP-based assay; assay type: cell-based; details: Chlorocebus sabaeus
Outline: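 Vero cell assay run in triplicate following a previously published method, with ellipticine as reference drug; IC50 reported.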

Caco-2 [3] = assay: Antioxidant activity in human Caco2 cells assessed as decrease in reactive oxygen species level after 24 hrs by DCFH-DA dye-based fluorescence assay; assay type: functional, cell-based
Outline: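 Caco-2 cells (ATCC, passages 2–22, DMEM/F-12 with 10% FBS) were exposed 24 h at 12.5–100 µM. They were then loaded with 10 µM DCFH-DA for 1 h at 37 °C in the dark and incubated 30 min without H2O2. Fluorescence was read at ex 495/em 527 nm. Means ± S.E.M., n = 3, vs untreated control cells.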

Caco-2 [4] = assay: Cytotoxicity against human Caco2 cells assessed as decrease in cell viability at 12.5 to 100 uM after 24 hrs by MTT assay; assay type: cell-based; details: caco-2, 24 h
Outline: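 Caco-2 cells (ATCC, passages 2–22, DMEM/F-12 with 10% FBS) were plated at 2.5 × 10^4 cells/well for 24 h, then exposed to 12.5, 25, 50, 75 and 100 µM for 24 h. After washing, cells got 5 mg/mL MTT for 4 h, crystals were dissolved in DMSO and A570 read. Viability is % of control, means ± S.E.M., n = 5.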

[5] = biological target: T1, 3-hydroxy-3-methylglutaryl-coenzyme A reductase (Homo sapiens) (UniProt P04035); assay: Inhibition of human HMG-CoA reductase catalytic domain at 200 uM using HMG-CoA as substrate measured every 20 secs for 10 mins relative to control
T1 sequence (whole entry): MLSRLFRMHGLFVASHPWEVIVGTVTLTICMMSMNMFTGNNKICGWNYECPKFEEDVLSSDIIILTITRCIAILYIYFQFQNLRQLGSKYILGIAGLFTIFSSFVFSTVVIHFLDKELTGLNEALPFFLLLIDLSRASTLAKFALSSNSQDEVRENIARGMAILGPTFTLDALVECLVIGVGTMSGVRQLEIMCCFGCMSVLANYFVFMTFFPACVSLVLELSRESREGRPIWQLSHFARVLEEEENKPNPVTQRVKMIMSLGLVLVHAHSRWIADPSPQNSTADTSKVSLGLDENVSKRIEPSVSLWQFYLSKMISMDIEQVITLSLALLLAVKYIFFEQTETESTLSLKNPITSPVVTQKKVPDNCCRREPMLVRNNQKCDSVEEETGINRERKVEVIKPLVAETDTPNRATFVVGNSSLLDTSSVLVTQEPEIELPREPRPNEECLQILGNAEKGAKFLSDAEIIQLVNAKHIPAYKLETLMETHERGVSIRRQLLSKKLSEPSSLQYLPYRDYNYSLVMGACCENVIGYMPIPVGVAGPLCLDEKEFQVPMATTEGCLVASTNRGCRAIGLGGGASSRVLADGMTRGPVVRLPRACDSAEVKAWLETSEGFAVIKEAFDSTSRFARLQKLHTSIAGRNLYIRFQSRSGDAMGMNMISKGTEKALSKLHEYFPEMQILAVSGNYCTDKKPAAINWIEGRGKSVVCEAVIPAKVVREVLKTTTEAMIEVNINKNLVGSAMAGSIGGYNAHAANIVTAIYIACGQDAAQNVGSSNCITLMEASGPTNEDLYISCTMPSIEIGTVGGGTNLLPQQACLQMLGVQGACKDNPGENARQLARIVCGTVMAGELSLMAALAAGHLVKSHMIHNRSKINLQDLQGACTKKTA
Outline: (§1)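 Cell-free kit assay: human HMGR catalytic domain added to buffer with NADPH and HMG-CoA to start the reaction at 37 °C. NADPH oxidation followed as A340 every 20 s for 10 min. Results expressed as percent inhibition of untreated control, n = 3.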

[6] = biological target: T1, 3-hydroxy-3-methylglutaryl-coenzyme A reductase (Homo sapiens); assay: Inhibition of human HMG-CoA reductase catalytic domain at 1 uM using HMG-CoA as substrate measured every 20 secs for 10 mins relative to control; outline: as §1

Row | inhibition [1] | inhibition [5] | inhibition [6] [%] | IC50 [1] [µM] | Compound | Activity (Caco-2 [2]) | IC50 (Vero) [µM] | Activity (Caco-2 [3]) | Activity (Caco-2 [4]) | Activity (Vero)
1 | Dose-dependent effect | 29% | – | – | CCCCCCCC[C@@H]1CC[C@H](O)[C@H](Cc2ccccc2)N1C | Dose-dependent effect | 51.5 | Dose-dependent effect | Non-Toxic | –
2 | – | – | 86 | – | CC[C@H](C)C(=O)O[C@H]1C[C@H](O)C=C2C=C[C@H](C)[C@H](CC[C@@H](O)C[C@@H](O)CC(=O)O)[C@H]21 | – | – | – | – | –
3 | – | inactive | – | 58.6 | CCCCCCCCC[C@@H]1C[C@H](O)[C@H]2C[N@]1O[C@@H]2c1ccccc1 | Dose-dependent effect | – | Dose-dependent effect | Non-Toxic | Non-Toxic
4 | – | – | – | – | Cc1c2ccncc2c(C)c2c1[nH]c1ccccc12 [ELLIPTECINE] | – | 4.06 | – | – | –
